Active and inactive are the calls of the source. The calls are words filed in the database; no cut-off is given here.
Tests used:
DU-145 = assay: Cytotoxicity against human DU-145 cells assessed as reduction in cell viability at 0.00125 to 100 uM incubated for 48 hrs by MTT assay; type: functional, cell-based; details: dose 0.00125-100 µM
Summary of the method: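 DU145 cells in DMEM with 10% FBS were seeded at 14 000 cells/well and allowed to adhere for 24 h. Test agents were diluted from 10 mM DMSO stocks (100, 50, 25 µM; 10, 5, 1.25 nM) and applied in triplicate for 48 h at 37 °C, 5% CO2, with DMSO as vehicle. Read-out was 250 µg/mL MTT for 4 h, DMSO solubilization, and A570 with 690 nm reference. Values normalized to DMSO.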

Histone deacetylase 2 [1] = target: T1, Histone deacetylase 2 (Homo sapiens, UniProt Q92769); assay: Inhibition of recombinant human full-length HDAC2 preincubated for 20 mins with DTT followed by enzyme addition and measured after 10 mins by Glo-luminescence assay
Summary of the method: (§1)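 Compounds were serially diluted and incubated with enzyme for 10 min. HDAC-Glo I/II substrate/developer was then added, and luminescence read after 40 min at 23 °C. IC50 from four-parameter fits from two independent titrations, mean ± SD.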

Histone deacetylase 2 [2] = target: T1, Histone deacetylase 2; assay: Inhibition of recombinant human full-length HDAC2 incubated for 10 mins by Glo-luminescence assay; summary of the method: as §1

T1 sequence (Q92769 whole entry): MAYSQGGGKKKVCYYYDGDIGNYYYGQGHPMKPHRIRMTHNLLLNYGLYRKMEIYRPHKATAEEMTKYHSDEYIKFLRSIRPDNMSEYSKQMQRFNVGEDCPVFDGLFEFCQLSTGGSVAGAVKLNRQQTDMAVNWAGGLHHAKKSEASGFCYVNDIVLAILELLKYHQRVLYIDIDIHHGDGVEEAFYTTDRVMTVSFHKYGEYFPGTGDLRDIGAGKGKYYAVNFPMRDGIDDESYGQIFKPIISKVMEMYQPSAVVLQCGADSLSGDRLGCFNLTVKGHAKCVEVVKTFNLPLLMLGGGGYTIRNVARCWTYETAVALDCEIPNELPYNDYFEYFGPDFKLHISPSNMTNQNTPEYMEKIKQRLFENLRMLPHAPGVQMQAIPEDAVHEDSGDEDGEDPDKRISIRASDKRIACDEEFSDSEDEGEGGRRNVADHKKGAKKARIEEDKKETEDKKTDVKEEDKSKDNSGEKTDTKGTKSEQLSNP

IC50 (Histone deacetylase 2 [1]) [µM] | IC50 (Histone deacetylase 2 [2]) [µM] | Compound | Activity (DU-145)
18 | > 100 | CC(C)(C)NC(=O)CC(O)/C=C/CCSSCC/C=C/C(O)CC(=O)NC(C)(C)C (stereo not given) | inactive
17 | 280 | CCCC[C@@H](NC(=O)CC(O)/C=C/CCSSCC/C=C/C(O)CC(=O)N[C@H](CCCC)C(=O)OC)C(=O)OC (stereo not given in full) | 

Reference: ChEMBL document CHEMBL5046273, “Development of a Novel, Small-Molecule Brain-Penetrant Histone Deacetylase Inhibitor That Enhances Spatial Memory Formation in Mice” (J Med Chem, 2022)
